Test results from ChEMBL document CHEMBL1255307, “Role of the AheABC efflux pump in Aeromonas hydrophila intrinsic multidrug resistance” (2008).
Values after ≈ are worked out from the molar mass of the structure shown. Where a SMILES comes first, the peptide text is derived from it. Bridges are numbered along the chain shown (N, C = ends). [ ]: non-standard residue; d: D form. The star is where a group is joined. NMePhe(4-NMe2) = CN[C@@H](Cc1ccc(N(C)C)cc1)C(=O)O; Pip(4-oxo) = O=C1CCN[C@H](C(=O)O)C1; Picolinoyl(3-OH) = O=C(c1ncccc1O)*; Phg = N[C@H](C(=O)O)c1ccccc1; dAbu = CC[C@@H](N)C(=O)O

What was measured:
Type in all cases: functional
[1] = (§1) Antimicrobial activity against Aeromonas hydrophila subsp. hydrophila ATCC 7966 harboring plasmid pEX19Gm by agar dilution method
How it was run: (§2)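 Agar dilution MICs on MH medium, final inoculum about 10^4 CFU per spot. Tested in A. hydrophila ATCC 7966T and E. coli TG1 strains (wild type, ΔaheB::kan or ΔacrAB), each carrying empty pEX19Gm or a pump-encoding plasmid (pEXAheABC, pUCAcrAB). Run at least in triplicate, mode value reported.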

[2] = system: Escherichia coli; test: Antimicrobial activity against acrAB-deficient Escherichia coli TG1 harboring AcrAB efflux pump by agar dilution method; how it was run: as §2
[3] = (§3) Antimicrobial activity against aheB deficient kanamycin-resistant Aeromonas hydrophila subsp. hydrophila ATCC 7966 harboring plasmid pEX19Gm by agar dilution method; how it was run: as §2
[4] = system: Escherichia coli; test: Antimicrobial activity against acrAB-deficient Escherichia coli TG1 harboring AheABC efflux pump by agar dilution method; how it was run: as §2
[5] = system: Escherichia coli; test: Antimicrobial activity against Escherichia coli TG1 harboring plasmid pEX19Gm by agar dilution method; how it was run: as §2
[6] = (§4) Antimicrobial activity against aheB-deficient kanamycin-resistant Aeromonas hydrophila subsp. hydrophila ATCC 7966 harboring AheABC efflux pump by agar dilution method in presence of 64 mg/L efflux pump inhibitor phenylalanine-arginine-beta-naphthylamide
[7] = (§5) Antimicrobial activity against Aeromonas hydrophila subsp. hydrophila ATCC 7966 harboring plasmid pEX19Gm by agar dilution method in presence of 64 mg/L efflux pump inhibitor phenylalanine-arginine-beta-naphthylamide
[8] = (§6) Antimicrobial activity against aheB deficient kanamycin-resistant Aeromonas hydrophila subsp. hydrophila ATCC 7966 harboring AheABC efflux pump by agar dilution method; how it was run: as §2
[9] = system: Escherichia coli; test: Antimicrobial activity against acrAB-deficient Escherichia coli TG1 harboring plasmid pEX19Gm by agar dilution method; how it was run: as §2
[10] = (§7) Antimicrobial activity against aheB deficient kanamycin-resistant Aeromonas hydrophila subsp. hydrophila ATCC 7966 harboring plasmid pEX19Gm by agar dilution method in presence of 64 mg/L efflux pump inhibitor phenylalanine-arginine-beta-naphthylamide
[11] = system: Aeromonas hydrophila subsp. hydrophila ATCC 7966; test: as §1; how it was run: as §2
[12] = system: Aeromonas hydrophila subsp. hydrophila ATCC 7966; test: as §3; how it was run: as §2
[13] = system: Aeromonas hydrophila subsp. hydrophila ATCC 7966; test: as §4
[14] = system: Aeromonas hydrophila subsp. hydrophila ATCC 7966; test: as §5
[15] = system: Aeromonas hydrophila subsp. hydrophila ATCC 7966; test: as §6; how it was run: as §2
[16] = system: Aeromonas hydrophila subsp. hydrophila ATCC 7966; test: as §7

Row | Compound | MIC [1] | MIC [2] | MIC [3] | MIC [4] | MIC [5] | MIC [6] | MIC [7] | MIC [8] | MIC [9] | MIC [10] | MIC [11] | MIC [12] | MIC [13] | MIC [14] | MIC [15] | MIC [16]
1 | CN(C)c1ccc2cc3ccc(N(C)C)cc3nc2c1 [ACRIDINE ORANGE] | 512 µg/mL (≈ 1930 µM) | > 1020 µg/mL | 256 µg/mL (≈ 965 µM) | 256 µg/mL (≈ 965 µM) | > 1020 µg/mL | 256 µg/mL | 256 µg/mL | 1020 µg/mL (≈ 3860 µM) | 128 µg/mL (≈ 482 µM) | 128 µg/mL |  |  |  |  |  | 
2 | CCN1CCN(C(=O)N[C@@H](C(=O)N[C@@H]2C(=O)N3C(C(=O)O)=C(CSc4nnnn4C)CS[C@H]23)c2ccc(O)cc2)C(=O)C1=O [CEFOPERAZONE] | 0.25 µg/mL (≈ 0.387 µM) | 8 µg/mL (≈ 12.4 µM) | 0.06 µg/mL (≈ 0.0929 µM) | 0.06 µg/mL (≈ 0.0929 µM) | 0.25 µg/mL (≈ 0.387 µM) | 2 µg/mL | 0.25 µg/mL | 2 µg/mL (≈ 3.1 µM) | 0.03 µg/mL (≈ 0.0465 µM) | 0.06 µg/mL |  |  |  |  |  | 
3 | CO/N=C(\C(=O)N[C@@H]1C(=O)N2C(C(=O)O)=C(COC(N)=O)CS[C@H]12)c1ccco1 [CEFUROXIME] | 1 µg/mL (≈ 2.36 µM) | 8 µg/mL (≈ 18.9 µM) | 0.25 µg/mL (≈ 0.589 µM) | 2 µg/mL (≈ 4.71 µM) | 4 µg/mL (≈ 9.43 µM) | 4 µg/mL | 1 µg/mL | 4 µg/mL (≈ 9.43 µM) | 0.5 µg/mL (≈ 1.18 µM) | 0.25 µg/mL |  |  |  |  |  | 
4 | CC[C@H]1OC(=O)[C@H](C)[C@@H](O[C@H]2C[C@@](C)(OC)[C@@H](O)[C@H](C)O2)[C@H](C)[C@@H](O[C@@H]2O[C@H](C)C[C@H](N(C)C)[C@H]2O)[C@](C)(O)C[C@@H](C)C(=O)[C@H](C)[C@@H](O)[C@]1(C)O [ERYTHROMYCIN] | 16 µg/mL (≈ 21.8 µM) | 128 µg/mL (≈ 174 µM) | 8 µg/mL (≈ 10.9 µM) | 32 µg/mL (≈ 43.6 µM) | 64 µg/mL (≈ 87.2 µM) | 2 µg/mL | 2 µg/mL | 64 µg/mL (≈ 87.2 µM) | 1 µg/mL (≈ 1.36 µM) | 1 µg/mL |  |  |  |  |  | 
5 | CC(=O)O[C@H]1C[C@@]2(C)[C@@H](C[C@@H](O)[C@H]3[C@@]4(C)CC[C@@H](O)[C@@H](C)[C@@H]4CC[C@@]32C)/C1=C(\CCC=C(C)C)C(=O)O [FUSIDIC ACID] | 128 µg/mL (≈ 248 µM) | 512 µg/mL (≈ 991 µM) | 64 µg/mL (≈ 124 µM) | 128 µg/mL (≈ 248 µM) | 512 µg/mL (≈ 991 µM) | 8 µg/mL | 2 µg/mL | 256 µg/mL (≈ 495 µM) | 2 µg/mL (≈ 3.87 µM) | 1 µg/mL |  |  |  |  |  | 
6 | CC[n+]1c(-c2ccccc2)c2cc(N)ccc2c2ccc(N)cc21.[Br-] [HOMIDIUM BROMIDE] | 128 µg/mL | 512 µg/mL | 64 µg/mL | 64 µg/mL | 512 µg/mL | 512 µg/mL | 128 µg/mL | 512 µg/mL | 2 µg/mL | 64 µg/mL |  |  |  |  |  | 
7 | CCC[C@@H]1C[C@@H](C(=O)N[C@@H]([C@H]2O[C@H](SC)[C@H](O)[C@@H](O)[C@H]2O)[C@@H](C)O)N(C)C1 [LINCOMYCIN] | 128 µg/mL (≈ 315 µM) | > 1020 µg/mL | 64 µg/mL (≈ 157 µM) | 512 µg/mL (≈ 1260 µM) | 1020 µg/mL (≈ 2520 µM) | 256 µg/mL | 128 µg/mL | 256 µg/mL (≈ 630 µM) | 64 µg/mL (≈ 157 µM) | 64 µg/mL |  |  |  |  |  | 
8 | CN(C)c1ccc(O)c2c1C[C@H]1C[C@H]3[C@H](N(C)C)C(O)=C(C(N)=O)C(=O)[C@@]3(O)C(O)=C1C2=O [MINOCYCLINE] | 1 µg/mL (≈ 2.19 µM) | 2 µg/mL (≈ 4.37 µM) | 0.4 µg/mL (≈ 0.874 µM) | 1 µg/mL (≈ 2.19 µM) | 1 µg/mL (≈ 2.19 µM) | 1 µg/mL | 0.5 µg/mL | 2 µg/mL (≈ 4.37 µM) | 0.12 µg/mL (≈ 0.262 µM) | 0.25 µg/mL |  |  |  |  |  | 
9 | CC[C@H]1NC(=O)[C@@H](NC(=O)c2ncccc2O)[C@@H](C)OC(=O)[C@H](c2ccccc2)NC(=O)[C@@H]2CC(=O)CCN2C(=O)[C@H](Cc2ccc(N(C)C)cc2)N(C)C(=O)[C@@H]2CCCN2C1=O [PRISTINAMYCIN 1A] ({Picolinoyl(3-OH)}-T[dAbu]P[NMePhe(4-NMe2)][Pip(4-oxo)][Phg]; ester 1-C) | 32 µg/mL (≈ 36.9 µM) | 64 µg/mL (≈ 73.8 µM) | 8 µg/mL (≈ 9.23 µM) | 64 µg/mL (≈ 73.8 µM) | 64 µg/mL (≈ 73.8 µM) | 4 µg/mL | 2 µg/mL | 128 µg/mL (≈ 148 µM) | 4 µg/mL (≈ 4.61 µM) | 1 µg/mL |  |  |  |  |  | 
10 | CO[C@H]1/C=C/O[C@@]2(C)Oc3c(C)c(O)c4c(O)c(c(/C=N/N5CCN(C)CC5)c(O)c4c3C2=O)NC(=O)/C(C)=C\C=C\[C@H](C)[C@H](O)[C@@H](C)[C@@H](O)[C@@H](C)[C@H](OC(C)=O)[C@@H]1C [RIFAMPIN] | 2 µg/mL (≈ 2.43 µM) | 16 µg/mL (≈ 19.4 µM) | 1 µg/mL (≈ 1.22 µM) | 8 µg/mL (≈ 9.72 µM) | 16 µg/mL (≈ 19.4 µM) | 0.12 µg/mL | 0.06 µg/mL | 4 µg/mL (≈ 4.86 µM) | 8 µg/mL (≈ 9.72 µM) | 0.03 µg/mL |  |  |  |  |  | 
11 | COc1cc(Cc2cnc(N)nc2N)cc(OC)c1OC [TRIMETHOPRIM] | 16 µg/mL (≈ 55.1 µM) | 0.05 µg/mL (≈ 0.172 µM) | 8 µg/mL (≈ 27.6 µM) | 0.05 µg/mL (≈ 0.172 µM) | 0.2 µg/mL (≈ 0.689 µM) | 16 µg/mL | 8 µg/mL | 32 µg/mL (≈ 110 µM) | 0.05 µg/mL (≈ 0.172 µM) | 4 µg/mL |  |  |  |  |  | 
12 | TRIBUTYLSTANNANYL |  | > 1020 µg/mL |  | 16 µg/mL | > 1020 µg/mL |  |  |  | 4 µg/mL |  | 32 µg/mL | 16 µg/mL | 4 µg/mL | 2 µg/mL | 256 µg/mL | 2 µg/mL
